# Measured values taken from ChEMBL document CHEMBL4196034, “Family-wide analysis of aminoacyl-sulfamoyl-3-deazaadenosine analogues as inhibitors of aminoacyl-tRNA synthetases” (Eur J Med Chem, 2018).
# Activity calls are given as the source filed them. The rule behind the calls is not given here.
# Test system: Escherichia coli K-12
# Test: Inhibition of Glycyl-tRNA synthetase in Escherichia coli K-12 BW28357 S30 extract assessed as reduction in tRNA aminoacylation at 2.5 uM preincubated for 5 mins followed by Escherichia coli tRNA and 14C-labeled glycine addition measured after 5 mins by liquid scintillation counting method
# Conditions: not given
# Summary of the method: (§1)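 E. coli K-12 BW28357 cells were grown in LB to A600 0.5, washed in 20 mM Tris.HCl, 10 mM MgCl2, 100 mM KCl, pH 8.0, then sonicated in the same buffer plus 1 mM DTT. The lysate was spun at 15,000 g. Inhibitor (2.5 µM) was preincubated with extract for 5 min. Aminoacylation mix: 30 mM Tris pH 8.0, 5 g/L E. coli tRNA, 3 mM ATP, 8 mM MgCl2, 40 µM 14C-amino acid. Reaction ran at room temperature. TCA precipitation after 5 min, then scintillation counting. Activity was expressed relative to the no-compound control, average of three experiments.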
row,Compound,inhibition
1,NCC(=O)NS(=O)(=O)OC[C@H]1O[C@@H](n2cnc3c(N)ncnc32)[C@H](O)[C@@H]1O,Active
2,NCC(=O)NS(=O)(=O)OC[C@H]1O[C@@H](n2cnc3c(N)nccc32)[C@H](O)[C@@H]1O,inactive

# Molecular target: Serine--tRNA ligase (Escherichia coli (strain K12)) (UniProt P0A8L1)
# Sequence (P0A8L1 whole entry, looked up): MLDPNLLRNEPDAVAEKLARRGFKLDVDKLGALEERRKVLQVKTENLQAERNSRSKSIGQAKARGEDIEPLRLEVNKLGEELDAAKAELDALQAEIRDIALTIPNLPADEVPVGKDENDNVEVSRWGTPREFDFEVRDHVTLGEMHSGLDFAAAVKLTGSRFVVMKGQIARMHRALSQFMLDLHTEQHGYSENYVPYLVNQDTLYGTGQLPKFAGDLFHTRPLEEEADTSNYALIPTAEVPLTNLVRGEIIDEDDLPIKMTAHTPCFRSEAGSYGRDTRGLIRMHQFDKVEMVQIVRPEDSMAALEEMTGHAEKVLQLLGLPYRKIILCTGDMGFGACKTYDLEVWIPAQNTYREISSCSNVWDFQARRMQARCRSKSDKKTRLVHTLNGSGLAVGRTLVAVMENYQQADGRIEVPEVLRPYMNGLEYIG
# Test: Inhibition of Serine-tRNA synthetase in Escherichia coli K-12 BW28357 S30 extract assessed as reduction in tRNA aminoacylation at 2.5 uM preincubated for 5 mins followed by Escherichia coli tRNA and 14C-labeled serine addition measured after 5 mins by liquid scintillation counting method
# Conditions: not given
# Summary of the method: as §1
row,Compound,inhibition
1,Nc1nccc2c1ncn2[C@@H]1O[C@H](COS(=O)(=O)NC(=O)[C@@H](N)CO)[C@@H](O)[C@H]1O,inactive
2,Nc1ncnc2c1ncn2[C@@H]1O[C@H](COS(=O)(=O)NC(=O)[C@@H](N)CO)[C@@H](O)[C@H]1O,Active

# Molecular target: Leucine--tRNA ligase (Escherichia coli (strain K12), UniProt P07813)
# Sequence (P07813 whole entry): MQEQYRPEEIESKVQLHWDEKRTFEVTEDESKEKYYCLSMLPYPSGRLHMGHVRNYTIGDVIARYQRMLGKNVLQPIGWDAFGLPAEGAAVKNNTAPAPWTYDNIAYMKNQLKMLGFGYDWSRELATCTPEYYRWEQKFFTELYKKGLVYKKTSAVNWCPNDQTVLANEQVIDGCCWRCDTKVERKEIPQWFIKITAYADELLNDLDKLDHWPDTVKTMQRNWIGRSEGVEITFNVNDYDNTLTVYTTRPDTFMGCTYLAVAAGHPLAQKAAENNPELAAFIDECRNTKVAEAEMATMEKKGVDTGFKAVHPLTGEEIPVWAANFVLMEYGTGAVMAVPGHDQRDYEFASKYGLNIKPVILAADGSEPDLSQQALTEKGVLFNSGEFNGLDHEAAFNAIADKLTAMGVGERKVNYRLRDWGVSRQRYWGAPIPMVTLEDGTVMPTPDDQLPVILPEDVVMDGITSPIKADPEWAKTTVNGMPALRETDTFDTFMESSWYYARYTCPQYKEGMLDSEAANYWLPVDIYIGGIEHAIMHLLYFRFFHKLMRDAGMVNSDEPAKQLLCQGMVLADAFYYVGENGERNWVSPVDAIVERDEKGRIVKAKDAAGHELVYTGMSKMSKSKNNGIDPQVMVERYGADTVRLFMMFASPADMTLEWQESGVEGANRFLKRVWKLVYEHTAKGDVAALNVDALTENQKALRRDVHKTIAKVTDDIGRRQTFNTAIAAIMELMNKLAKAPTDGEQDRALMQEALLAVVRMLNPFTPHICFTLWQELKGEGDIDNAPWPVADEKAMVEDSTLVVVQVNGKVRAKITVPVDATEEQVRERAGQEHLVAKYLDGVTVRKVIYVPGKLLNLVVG
# Test: (§2) Inhibition of Escherichia coli BL21(DE3) Leucyl-tRNA synthetase assessed as reduction in tRNA aminoacylation preincubated for 10 mins with Escherichia coli tRNA and 14C-labeled leucine followed by ATP addition by liquid scintillation counting method
# Conditions: read-out: Ki(app)
row,Compound,Ki
1,CC(C)C[C@H](N)C(=O)NS(=O)(=O)OC[C@H]1O[C@@H](n2cnc3c(N)nccc32)[C@H](O)[C@@H]1O,0.654 nM

# Test system: not listed separately
# Test: as §2, with “Glycine-tRNA” for “Leucyl-tRNA”, “synthetase alpha subunit/Glycine-tRNA synthetase beta subunit” for “synthetase”, “glycine” for “leucine”
# Conditions: read-out: Ki(app)
# Summary of the method: (§3)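 Purified E. coli aaRS, expressed in Rosetta 2 (DE3) pLysS: ileRS 50 nM, tyrRS 0.5 nM, leuRS 2.5 nM, aspRS, serRS and glyRS 2 nM each. Buffer was 20 mM Tris, 100 mM KCl, 10 mM MgCl2, 5 mM β-mercaptoethanol, pH 7.5. Enzyme was preincubated 10 min at 37°C with serially diluted compound, 50 µM 14C-amino acid, 2 mg/ml tRNA and pyrophosphatase. Reaction was started with 500 µM ATP and quenched within the linear zone, then TCA-precipitated and counted. Ki app came from Greco-Hakala fits.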
row,Compound,Ki
1,NCC(=O)NS(=O)(=O)OC[C@H]1O[C@@H](n2cnc3c(N)ncnc32)[C@H](O)[C@@H]1O,148 nM
2,NCC(=O)NS(=O)(=O)OC[C@H]1O[C@@H](n2cnc3c(N)nccc32)[C@H](O)[C@@H]1O,> 2000 nM

# Molecular target: Serine--tRNA ligase (Escherichia coli (strain K12), UniProt P0A8L1)
# Sequence (P0A8L1 whole entry): as the sequence (P0A8L1 whole entry, looked up) above
# Test: Inhibition of Escherichia coli BL21(DE3) Seryl-tRNA synthetase assessed as reduction in tRNA aminoacylation preincubated for 10 mins with Escherichia coli tRNA and 14C-labeled serine followed by ATP addition by liquid scintillation counting method
# Conditions: read-out: Ki(app)
# Summary of the method: as §3
row,Compound,Ki
1,Nc1nccc2c1ncn2[C@@H]1O[C@H](COS(=O)(=O)NC(=O)[C@@H](N)CO)[C@@H](O)[C@H]1O,523 nM
2,Nc1ncnc2c1ncn2[C@@H]1O[C@H](COS(=O)(=O)NC(=O)[C@@H](N)CO)[C@@H](O)[C@H]1O,0.18 nM

# Test system: Staphylococcus aureus
# Test: Antibacterial activity against Staphylococcus aureus ATCC 65381 up to 100 uM after 18 to 24 hrs by two fold serial dilution method
# Type: functional, organism-based
# Conditions: not given
# Summary of the method: (§4)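 Broth microdilution, twofold series from 100 µM down to 0.39 µM, in LB medium. MIC50 was taken as the lowest concentration giving 50% growth inhibition after 18-24 h incubation at 37.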
row,Compound,Activity
1,NCC(=O)NS(=O)(=O)OC[C@H]1O[C@@H](n2cnc3c(N)ncnc32)[C@H](O)[C@@H]1O,inactive
2,CC(C)C[C@H](N)C(=O)NS(=O)(=O)OC[C@H]1O[C@@H](n2cnc3c(N)nccc32)[C@H](O)[C@@H]1O,inactive
3,Nc1nccc2c1ncn2[C@@H]1O[C@H](COS(=O)(=O)NC(=O)[C@@H](N)CO)[C@@H](O)[C@H]1O,inactive
4,CC(C)C[C@H](N)C(=O)NS(=O)(=O)OC[C@H]1O[C@@H](n2cnc3c(N)ncnc32)[C@H](O)[C@@H]1O,inactive
5,Nc1ncnc2c1ncn2[C@@H]1O[C@H](COS(=O)(=O)NC(=O)[C@@H](N)CO)[C@@H](O)[C@H]1O,inactive
6,NCC(=O)NS(=O)(=O)OC[C@H]1O[C@@H](n2cnc3c(N)nccc32)[C@H](O)[C@@H]1O,inactive

# Test system: Staphylococcus epidermidis
# Test: Antibacterial activity against Staphylococcus epidermidis RP62A up to 100 uM after 18 to 24 hrs by two fold serial dilution method
# Type: functional, organism-based
# Conditions: not given
# Summary of the method: as §4
row,Compound,Activity
1,NCC(=O)NS(=O)(=O)OC[C@H]1O[C@@H](n2cnc3c(N)ncnc32)[C@H](O)[C@@H]1O,inactive
2,CC(C)C[C@H](N)C(=O)NS(=O)(=O)OC[C@H]1O[C@@H](n2cnc3c(N)nccc32)[C@H](O)[C@@H]1O,inactive
3,Nc1nccc2c1ncn2[C@@H]1O[C@H](COS(=O)(=O)NC(=O)[C@@H](N)CO)[C@@H](O)[C@H]1O,inactive
4,CC(C)C[C@H](N)C(=O)NS(=O)(=O)OC[C@H]1O[C@@H](n2cnc3c(N)ncnc32)[C@H](O)[C@@H]1O,inactive
5,Nc1ncnc2c1ncn2[C@@H]1O[C@H](COS(=O)(=O)NC(=O)[C@@H](N)CO)[C@@H](O)[C@H]1O,inactive
6,NCC(=O)NS(=O)(=O)OC[C@H]1O[C@@H](n2cnc3c(N)nccc32)[C@H](O)[C@@H]1O,inactive

# Test system: Kocuria rhizophila
# Test: Antibacterial activity against Kocuria rhizophila ATCC 9341 up to 100 uM after 18 to 24 hrs by two fold serial dilution method
# Type: functional, organism-based
# Conditions: DC2201
# Summary of the method: as §4
row,Compound,Activity
1,NCC(=O)NS(=O)(=O)OC[C@H]1O[C@@H](n2cnc3c(N)ncnc32)[C@H](O)[C@@H]1O,inactive
2,CC(C)C[C@H](N)C(=O)NS(=O)(=O)OC[C@H]1O[C@@H](n2cnc3c(N)nccc32)[C@H](O)[C@@H]1O,inactive
3,Nc1nccc2c1ncn2[C@@H]1O[C@H](COS(=O)(=O)NC(=O)[C@@H](N)CO)[C@@H](O)[C@H]1O,inactive
4,CC(C)C[C@H](N)C(=O)NS(=O)(=O)OC[C@H]1O[C@@H](n2cnc3c(N)ncnc32)[C@H](O)[C@@H]1O,inactive
5,Nc1ncnc2c1ncn2[C@@H]1O[C@H](COS(=O)(=O)NC(=O)[C@@H](N)CO)[C@@H](O)[C@H]1O,inactive
6,NCC(=O)NS(=O)(=O)OC[C@H]1O[C@@H](n2cnc3c(N)nccc32)[C@H](O)[C@@H]1O,inactive

# Test system: Escherichia coli
# Test: Antibacterial activity against Escherichia coli NCIB 8743 up to 100 uM after 18 to 24 hrs by two fold serial dilution method
# Type: functional, organism-based
# Conditions: not given
# Summary of the method: as §4
row,Compound,Activity
1,NCC(=O)NS(=O)(=O)OC[C@H]1O[C@@H](n2cnc3c(N)ncnc32)[C@H](O)[C@@H]1O,inactive
2,CC(C)C[C@H](N)C(=O)NS(=O)(=O)OC[C@H]1O[C@@H](n2cnc3c(N)nccc32)[C@H](O)[C@@H]1O,inactive
3,Nc1nccc2c1ncn2[C@@H]1O[C@H](COS(=O)(=O)NC(=O)[C@@H](N)CO)[C@@H](O)[C@H]1O,inactive
4,CC(C)C[C@H](N)C(=O)NS(=O)(=O)OC[C@H]1O[C@@H](n2cnc3c(N)ncnc32)[C@H](O)[C@@H]1O,inactive
5,Nc1ncnc2c1ncn2[C@@H]1O[C@H](COS(=O)(=O)NC(=O)[C@@H](N)CO)[C@@H](O)[C@H]1O,inactive
6,NCC(=O)NS(=O)(=O)OC[C@H]1O[C@@H](n2cnc3c(N)nccc32)[C@H](O)[C@@H]1O,inactive

# Test system: Pseudomonas aeruginosa
# Test: Antibacterial activity against Pseudomonas aeruginosa PAO1 up to 100 uM after 18 to 24 hrs by two fold serial dilution method
# Type: functional, organism-based
# Conditions: not given
# Summary of the method: as §4
row,Compound,Activity
1,NCC(=O)NS(=O)(=O)OC[C@H]1O[C@@H](n2cnc3c(N)ncnc32)[C@H](O)[C@@H]1O,inactive
2,CC(C)C[C@H](N)C(=O)NS(=O)(=O)OC[C@H]1O[C@@H](n2cnc3c(N)nccc32)[C@H](O)[C@@H]1O,inactive
3,Nc1nccc2c1ncn2[C@@H]1O[C@H](COS(=O)(=O)NC(=O)[C@@H](N)CO)[C@@H](O)[C@H]1O,inactive
4,CC(C)C[C@H](N)C(=O)NS(=O)(=O)OC[C@H]1O[C@@H](n2cnc3c(N)ncnc32)[C@H](O)[C@@H]1O,inactive
5,Nc1ncnc2c1ncn2[C@@H]1O[C@H](COS(=O)(=O)NC(=O)[C@@H](N)CO)[C@@H](O)[C@H]1O,inactive
6,NCC(=O)NS(=O)(=O)OC[C@H]1O[C@@H](n2cnc3c(N)nccc32)[C@H](O)[C@@H]1O,inactive
